ChEMBL document CHEMBL3853270, “Influence of Birch Bark Triterpenes on Keratinocytes and Fibroblasts from Diabetic and Nondiabetic Donors” (2016)
Activity calls are given as the source filed them. The rule behind the calls is not given here.

Legend:
Fibroblast [1] = experiment: Effect on antioxidant related gene expression in non-diabetic young human primary fibroblasts assessed as SOD2 mRNA levels at 9.81 uM after 6 hrs by qPCR analysis; format: functional
Keratinocyte [2] = experiment: Effect on cellular connection related gene expression in diabetic adult human primary keratinocytes assessed as GJB2 mRNA levels at 9.81 uM after 6 hrs by qPCR analysis; format: functional
Keratinocyte [3] = experiment: Effect on pro-inflammatory related gene expression in non-diabetic young human primary keratinocytes assessed as PTGS2 mRNA levels at 9.81 uM after 6 hrs by qPCR analysis; format: functional
[4] = biological target: Cell division control protein 42 homolog (Homo sapiens) (UniProt P60953); experiment: Activation of Cdc42 in human diabetic primary keratinocytes at 10 nM after 20 mins by immunoblot method
Cell division control protein 42 homolog (Homo sapiens), sequence (P60953 whole entry, looked up): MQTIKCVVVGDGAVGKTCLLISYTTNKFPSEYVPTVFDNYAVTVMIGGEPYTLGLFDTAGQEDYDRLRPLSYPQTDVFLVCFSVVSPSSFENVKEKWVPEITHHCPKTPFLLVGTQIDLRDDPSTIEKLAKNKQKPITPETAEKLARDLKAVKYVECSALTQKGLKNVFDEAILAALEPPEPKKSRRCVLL
Procedure, shortened: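 Keratinocytes from a diabetic adult donor; incubation 3 h for RhoA, 20 min for Cdc42 and Rac1. Lysates made in glycerol/Tris pH 7.4/NaCl/NP-40/MgCl2/PMSF buffer, spun at 4 °C. Active GTP-bound form pulled down on glutathione-sepharose with GST-Rhotekin (RhoA) or GST-PAK (Cdc42, Rac1) for 1 h at 4 °C. Total and pulled-down protein read by immunoblot with ECL; n = 3.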

Fibroblast [5] = experiment: Effect on growth factor related gene expression in non-diabetic young human primary fibroblasts assessed as GDF15 mRNA levels at 9.81 uM after 6 hrs by qPCR analysis; format: functional
Procedure, shortened: (§1)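 Primary human dermal fibroblasts (young or adult nondiabetic, adult diabetic donor) were treated for 6 h against a 0.1% DMSO solvent control. RNA from 320 000 cells per sample was measured by Fluidigm Biomark high-throughput qPCR. Values are fold change relative to solvent control, from four independent experiments, with SD. One-way ANOVA with Bonferroni post-test was applied.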

Keratinocyte [6] = experiment: Effect on ECM related gene expression in diabetic adult human primary keratinocytes assessed as FBN1 mRNA levels at 9.81 uM after 6 hrs by qPCR analysis; format: functional
Procedure, shortened: (§2)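 Primary keratinocytes from nondiabetic young and adult and diabetic adult donors; 400 000 cells per sample, 6 h exposure at 1.96 or 9.81 μM. RNA extracted and read on a high-throughput qPCR chip. Results are fold change versus 0.1% DMSO solvent control from 5−7 independent experiments over two donors per group, SD, one-way ANOVA with Bonferroni post-test.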

Keratinocyte [7] = experiment: Effect on wound healing activity in diabetic adult human primary keratinocytes assessed as increase in soluble gp130 part of IL6 receptor protein levels at 1.96 uM after 24 hrs by bead-based suspension array analysis; format: functional
Fibroblast [8] = experiment: Effect on pro-inflammatory related gene expression in non-diabetic young human primary fibroblasts assessed as IL1B mRNA levels at 9.81 uM after 6 hrs by qPCR analysis; format: functional
Keratinocyte [9] = experiment: Effect on pro-inflammatory related gene expression in diabetic adult human primary keratinocytes assessed as TNF mRNA levels at 9.81 uM after 6 hrs by qPCR analysis; format: functional
Fibroblast [10] = experiment: Effect on chemokines related gene expression in non-diabetic adult human primary fibroblasts assessed as WDR26 mRNA levels at 1.96 uM after 6 hrs by qPCR analysis; format: functional
Keratinocyte [11] = experiment: Effect on cellular connection related gene expression in non-diabetic adult human primary keratinocytes assessed as GJB2 mRNA levels at 1.96 uM after 6 hrs by qPCR analysis; format: functional
Fibroblast [12] = experiment: Effect on chemokines related gene expression in non-diabetic young human primary fibroblasts assessed as CCL2 mRNA levels at 1.96 uM after 6 hrs by qPCR analysis; format: functional
Fibroblast [13] = experiment: Effect on adhesion molecules related gene expression in diabetic adult human primary fibroblasts assessed as VCAM1 mRNA levels at 9.81 uM after 6 hrs by qPCR analysis; format: functional
Procedure, shortened: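 Dermal fibroblasts from nondiabetic adult and diabetic adult donors, exposed for 6 h at 1.96 or 9.81 μM. ICAM-1 and VCAM-1 mRNA measured by standard qRT-PCR, n = 3. Fold change versus 0.1% DMSO control, SD, one-way ANOVA with Bonferroni post-test.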

Fibroblast [14] = experiment: Effect on growth factor related gene expression in non-diabetic young human primary fibroblasts assessed as VEGFA mRNA levels at 1.96 uM after 6 hrs by qPCR analysis; format: functional; procedure, shortened: as §1
Keratinocyte [15] = experiment: Effect on pro-inflammatory related gene expression in diabetic adult human primary keratinocytes assessed as IL6 mRNA levels at 9.81 uM after 6 hrs by qPCR analysis; format: functional
Fibroblast [16] = experiment: Effect on chemokines related gene expression in non-diabetic adult human primary fibroblasts assessed as CCL2 mRNA levels at 9.81 uM after 6 hrs by qPCR analysis; format: functional
Keratinocyte [17] = experiment: Effect on cellular connection related gene expression in non-diabetic young human primary keratinocytes assessed as GJB2 mRNA levels at 1.96 uM after 6 hrs by qPCR analysis; format: functional
Keratinocyte [18] = experiment: Effect on MMP1 mRNA expression levels in diabetic adult human primary keratinocytes at 9.81 uM after 6 hrs by qPCR analysis; format: functional; procedure, shortened: as §2
[19] = Effect on wound healing activity in non-diabetic adult human primary fibroblasts assessed as upregulation of soluble TNFR1 protein levels at 1.96 uM after 24 hrs by bead-based suspension array analysis; format: functional; details: Fibroblast
Keratinocyte [20] = experiment: Effect on ECM related gene expression in non-diabetic adult human primary keratinocytes assessed as FBN1 mRNA levels at 9.81 uM after 6 hrs by qPCR analysis; format: functional; procedure, shortened: as §2
[21] = Effect on wound healing activity in non-diabetic adult human primary keratinocytes assessed as upregulation of IL8 protein levels at 1.96 uM after 24 hrs by bead-based suspension array analysis; format: functional; details: Keratinocyte
Fibroblast [22] = experiment: Effect on chemokines related gene expression in non-diabetic young human primary fibroblasts assessed as WDR26 mRNA levels at 1.96 uM after 6 hrs by qPCR analysis; format: functional; procedure, shortened: as §1
Fibroblast [23] = experiment: Effect on transcription factor related gene expression in non-diabetic young human primary fibroblasts assessed as JUN mRNA levels at 9.81 uM after 6 hrs by qPCR analysis; format: functional
Fibroblast [24] = experiment: Effect on antioxidant related gene expression in non-diabetic adult human primary fibroblasts assessed as SOD2 mRNA levels at 1.96 uM after 6 hrs by qPCR analysis; format: functional
[25] = Effect on wound healing activity in diabetic adult human primary keratinocytes assessed as upregulation of IL8 protein levels at 1.96 uM after 24 hrs by bead-based suspension array analysis; format: functional; details: Keratinocyte
Fibroblast [26] = experiment: Effect on antiinflammatory related gene expression in non-diabetic young human primary fibroblasts assessed as NFKBIA mRNA levels at 1.96 uM after 6 hrs by qPCR analysis; format: functional
Procedure, shortened: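 Primary dermal fibroblasts from one nondiabetic young, one nondiabetic adult and one diabetic adult donor; 320 000 cells per sample, 6 h at 1.96 or 9.81 μM. RNA measured on a high-throughput qPCR chip. Fold change versus 0.1% DMSO control, four independent experiments, SD, one-way ANOVA with Bonferroni post-test.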

Keratinocyte [27] = experiment: Effect on pro-inflammatory related gene expression in non-diabetic adult human primary keratinocytes assessed as IL6 mRNA levels at 1.96 uM after 6 hrs by qPCR analysis; format: functional
Fibroblast [28] = experiment: Effect on growth factor related gene expression in non-diabetic adult human primary fibroblasts assessed as GDF15 mRNA levels at 1.96 uM after 6 hrs by qPCR analysis; format: functional; procedure, shortened: as §1

## C=C(C)[C@@H]1CC[C@]2(CO)CC[C@]3(C)[C@H](CC[C@@H]4[C@@]5(C)CC[C@H](O)C(C)(C)[C@@H]5CC[C@]43C)[C@@H]12 [BETULIN]
Fibroblast [1]
  fold change (FC): 2.2
Keratinocyte [2]
  fold change (FC): 0.9
Keratinocyte [3]
  fold change (FC): 1.5
[4]
  Activity: Active
Fibroblast [5]
  fold change (FC): 5.1
Keratinocyte [6]
  fold change (FC): 2.5
Keratinocyte [7]
  Activity: Active
Fibroblast [8]
  fold change (FC): 5.7
Keratinocyte [9]
  fold change (FC): 13
Fibroblast [10]
  fold change (FC): 0.9
Keratinocyte [11]
  fold change (FC): 0.7
Fibroblast [12]
  fold change (FC): 4.3
Fibroblast [13]
  fold change (FC): 1.3
Fibroblast [14]
  fold change (FC): 1.7
Keratinocyte [15]
  fold change (FC): 26
Fibroblast [16]
  fold change (FC): 197
Keratinocyte [17]
  fold change (FC): 0.8
Keratinocyte [18]
  fold change (FC): 1.8
[19]
  Activity: Active
Keratinocyte [20]
  fold change (FC): 0.7
[21]
  Activity: Active
Fibroblast [22]
  fold change (FC): 1.1
Fibroblast [23]
  fold change (FC): 1.6
Fibroblast [24]
  fold change (FC): 18
[25]
  Activity: Active
Fibroblast [26]
  fold change (FC): 2.9
Keratinocyte [27]
  fold change (FC): 16.2
Fibroblast [28]
  fold change (FC): 2.1
